According to paper PMC6995037 (Biochemistry, 2015):
“Also recorded” adds a separate entry of the source. Read-outs that look alike come from different tables or passages of the source. No end group written: not given here.

B1: ASCIZ: transcription factor ASCIZ with 17 motifs (protein, UniProt O43313 1-823, looked up)
ATM interactor: MAASEAAAAAGSAALAAGARAVPAATTGAAAAASGPWVPPGPRLRGSRPRPAGATQQPAVPAPPAGELIQPSVSELSRAVRTNILCTVRGCGKILPNSPALNMHLVKSHRLQDGIVNPTIRKDLKTGPKFYCCPIEGCPRGPERPFSQFSLVKQHFMKMHAEKKHKCSKCSNSYGTEWDLKRHAEDCGKTFRCTCGCPYASRTALQSHIYRTGHEIPAEHRDPPSKKRKMENCAQNQKLSNKTIESLNNQPIPRPDTQELEASEIKLEPSFEDSCGSNTDKQTLTTPPRYPQKLLLPKPKVALVKLPVMQFSVMPVFVPTADSSAQPVVLGVDQGSATGAVHLMPLSVGTLILGLDSEACSLKESLPLFKIANPIAGEPISTGVQVNFGKSPSNPLQELGNTCQKNSISSINVQTDLSYASQNFIPSAQWATADSSVSSCSQTDLSFDSQVSLPISVHTQTFLPSSKVTSSIAAQTDAFMDTCFQSGGVSRETQTSGIESPTDDHVQMDQAGMCGDIFESVHSSYNVATGNIISNSLVAETVTHSLLPQNEPKTLNQDIEKSAPIINFSAQNSMLPSQNMTDNQTQTIDLLSDLENILSSNLPAQTLDHRSLLSDTNPGPDTQLPSGPAQNPGIDFDIEEFFSASNIQTQTEESELSTMTTEPVLESLDIETQTDFLLADTSAQSYGCRGNSNFLGLEMFDTQTQTDLNFFLDSSPHLPLGSILKHSSFSVSTDSSDTETQTEGVSTAKNIPALESKVQLNSTETQTMSSGFETLGSLFFTSNETQTAMDDFLLADLAWNTMESQFSSVETQTSAEPHTVSNF
B2: Chica_(410–478) (domain or fragment, human, UniProt Q9H4H8 410-478, looked up)
chain: QTSITTACAGTQTAVITRIASSQTTIWSRSTTTQTDMDENILFPRGTQSTEGSPVSKMSVSRSSSLKSS
B3: LC8 (natural protein)
chain: MSDRKAVIKNADMSEEMQQDAVDCATQALEKYNIEKDIAAYIKKEFDKKYNPTWHCIVGRNFGSYVTHETRHFIYFYLGQVAILLFKSG

What was measured:
LC8 [1] = molecular target: T1, LC8 (Drosophila melanogaster, UniProt Q24117); assay: Isothermal titration calorimetry of LC8 binding to Chica motif peptides; conditions: for relative affinity, in words: comparison between Chica motif peptides; for fold weaker affinity than QT1p: relative to QT1p (Kd 0.4 μM)
Summary of the method: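 Synthetic peptides of Chica motifs, with added non-native N-terminal residues for solubility and A280 quantitation, at 280–300 μM final in 50 mM sodium phosphate, 50 mM NaCl, 0.5 mM sodium azide, pH 7.5. Titrated into 30–35 μM LC8 in the cell at 25 °C. Peak areas were fitted to a single-site model for N, Kd, ΔH and ΔS. Values are the average of three independent experiments.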

LC8 [2] = molecular target: T1, LC8; conditions: read-out: binding affinity; Pak1; cited from earlier work
LC8 [3] = molecular target: T1, LC8; conditions: of 17 motifs; cited from earlier work
LC8 [4] = molecular target: B3; assay: ITC
LC8 [5] = molecular target: B3; assay: ITC; remark: listed apart in the source
Chica_(410–478) = molecular target: B2; assay: ITC

SYTTACAGTQTAV [QT3p]
binding to LC8, in words (LC8 [1]; ITC, 25 °C, pH 7.5): too weak to be measured accurately by ITC; also recorded: immeasurably weak

SYWSRSTTTQTDM [QT4p]
relative affinity, in words (LC8 [1]; ITC): bind LC8 with a similar affinity
fold weaker affinity than QT1p (LC8 [1]): over 10 fold

Pak1: LC8 recognition motif of Pak1 (TPTRDVATSP)
Kd (LC8 [2]): 42.7 µM

SYSVSEVGTQTSI [QT2p]
relative affinity, in words (LC8 [1]; ITC, listed as QT2): bind LC8 with a similar affinity
fold weaker affinity than QT1p (LC8 [1]): over 10 fold

B1
number of motifs that bind LC8 (LC8 [3]): 11

SYSVSEVGTQTSI [QT2p]
Kd (LC8 [4]): 6.3 ± 0.4 µM
dH (LC8 [4]): -8.5 ± 1.1 kcal/mol
stoichiometry N (LC8 [4]): 1

SYWSRSTTTQTDM [QT4p]
Kd (LC8 [4]): 5.2 ± 0.1 µM
dH (LC8 [4]): -8.2 ± 0.1 kcal/mol
stoichiometry N (LC8 [4]): 1

SYRKAIDAATQTEE [QT1p]
dH (LC8 [4]): -6.8 ± 0.2 kcal/mol
stoichiometry N (LC8 [4]): 1

B2
Kd (LC8 [5]): 0.4 ± 0.1 µM

B3
dH (Chica_(410–478)): -7.6 ± 0.2 kcal/mol
stoichiometry N (Chica_(410–478)): 3
